Among all 370,000 compounds or so, about 500 (0.14%) were called active. The list comes from a sample in which actives are over-represented; it also holds similar structures and randomly drawn compounds. Values without a mark were called inactive.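 How the source made its calls: active means inhibition above the mean of compounds falling within the control limits plus 3 SD of them (cut at about 14% in these data); inactive means the rest.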

We go through 58 compounds from PubChem BioAssay AID720508 (The Scripps Research Institute Molecular Screening Center, 2013).

Sequence of Fibrinogen beta chain (Homo sapiens) (P02675 whole entry, looked up): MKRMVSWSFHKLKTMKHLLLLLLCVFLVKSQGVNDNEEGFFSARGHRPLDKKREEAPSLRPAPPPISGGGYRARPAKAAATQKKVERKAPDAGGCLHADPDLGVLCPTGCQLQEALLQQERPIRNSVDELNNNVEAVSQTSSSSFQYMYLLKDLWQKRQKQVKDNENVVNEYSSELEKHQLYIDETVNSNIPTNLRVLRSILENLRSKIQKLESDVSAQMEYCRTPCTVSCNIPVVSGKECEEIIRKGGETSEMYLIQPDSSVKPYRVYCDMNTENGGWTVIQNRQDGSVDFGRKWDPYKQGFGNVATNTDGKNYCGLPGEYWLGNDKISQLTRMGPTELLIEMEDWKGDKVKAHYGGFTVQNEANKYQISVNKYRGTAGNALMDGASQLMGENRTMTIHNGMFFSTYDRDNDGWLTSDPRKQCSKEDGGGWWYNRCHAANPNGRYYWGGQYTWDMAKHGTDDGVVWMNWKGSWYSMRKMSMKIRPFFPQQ

The target of the test is Fibrinogen beta chain (Homo sapiens) (UniProt P02675). Description: small molecules displacing Tn7 from DD(E) complex – biochemical, fluorescence polarization, human fibrin, Tn7 probe, primary screen (AID 720508).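 Further: 0% = plate median of compound wells and 100% = 10 µM Aha-Tn7 peptide.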 The settings on record: FP displacement of FITC-Tn7 peptide from fibrin DD(E); at 8.3 µM; hits give high values; 0% = median of compound wells per plate. In outline:
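Also added: labelled Tn7 tracer, 0.1 µM; Assay system: human fibrin DD(E) protein; Amount: 2 µM fibrin DD(E); Schedule: 10 min compound pre-incubation, 3 h probe incubation at room temperature; Repeats: one replicate per compound; Read-out basis: percent inhibition; Measured by: fluorescence polarization of the labelled Tn7 tracer.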
A word on the inhibition: it is the change of the read-out against control, counted positive when it falls. `COc1ccc(C(=O)N(C)Cc2ccc(OC)c(OC)c2OC)cc1S(=O)(=O)N1CCOCC1`: the inhibition was -8.78%. To `COc1ccc(S(=O)(=O)N(C)CC(=O)N2CCCC2)cc1Cl` belongs -5.85%. In the case of `COc1cc(C(=S)N2CCOCC2)ccc1O`, the inhibition is 14.7% (active).

As to `CN(Cc1ccccc1)CC(O)COc1ccc(CNCc2cc3ccccc3s2)cc1` (stereo not drawn), the inhibition was 5.14%. To `CC(C)=CCCC1(C)C=Cc2c(ccc3c2[nH]c2cc(O)c(C)cc23)O1` (stereo not drawn) belongs -5.67%. The value for `N#Cc1nc(Cc2cccc3ccccc23)oc1NCc1ccc2c(c1)OCO2` was 4.95%; that for `CC1CCCCC12NC(=O)N(CC(=O)OCc1c(F)cccc1Cl)C2=O` (stereo not drawn) was 5.49%; that for `Nc1ccc2nc3c(=O)[nH]c(=S)[nH]c3nc2c1` was 7.86%. The value for `O=C(NCc1ccccc1)C1CCCN(c2nc3ccsc3c(=O)s2)C1` (stereo not drawn) was -2.86%; that for `COc1ccc(C)cc1NC(=S)N1CCOCC1` was -0.49%; that for `Cc1ccc(-c2nc(-c3cccnc3)sc2CC(=O)Nc2ccc(C)c(Cl)c2)cc1` was -4.07%.

Regarding `CN(C)S(=O)(=O)c1ccc(N/C=C(\[N+](=O)[O-])S(=O)(=O)c2ccccc2)cc1`, the inhibition was -0.82%. Regarding `CCOC(=O)c1ccc(NC(=O)c2ccc(NC(=O)C3CCCO3)cc2)cc1` (stereo not drawn), the inhibition was 8.18%.

As to `COc1cccc(N2CC(NS(=O)(=O)c3ccc(Cl)cc3)CC2=O)c1` (stereo not drawn), the inhibition was -2.23%. To `CC(C)CNC(=O)COC(=O)/C=C/c1ccccc1[N+](=O)[O-]` belongs 2.51%.

`CC(C)(C)OC(=O)N1CCC(C(=O)Nc2cccc(C(=O)NCCc3ccccc3)c2)CC1`: the inhibition is -2.62%. To `O=C(COC(=O)c1ccc(O)cc1)Nc1nccs1` belongs 6.41%. The value for `CC(Oc1ccccc1)C(=O)Nc1oc(-c2ccco2)c(-c2ccco2)c1C#N` (stereo not drawn) was 2.07%. Turning to `O=C(NCCCN1CCCCC1)C1CCCN(c2ncnc3c2nc2n3CCCCC2)C1` (stereo not drawn), the inhibition is -0.83%. The value for `COc1ccc(OCCCC(=O)Nc2cccc(S(=O)(=O)N3CCCCCC3)c2)cc1` was 6.07%; that for `Nc1nc2n(n1)C(c1ccco1)CC(c1ccc(Cl)c(Cl)c1)N2` (stereo not drawn) was -5.38%; that for `CCCC(=O)N1CCC(CCC(=O)NC2CC2)CC1` was -7.44%. The value for `Cc1ccc(S(=O)(=O)CC(=O)Nc2sc(C)c(C)c2C(N)=O)cc1` was -0.13%; that for `COc1cc2c(cc1OC)CC1(CCCCC1)N=C2` was 3.18%; that for `Cc1cc2nc3c(=O)[nH]c(=O)nc-3n(C[C@H](O)[C@H](O)[C@H](O)CO)c2cc1C` was 24.1% (active).

Regarding `COc1ccc(Br)c2c1C(=O)CC2`, the inhibition was -5.83%.

For `CCCNC(=O)C(=O)Nc1cc2c3c(c1)CCC(=O)N3CCC2`, the inhibition is 0.54%.

For the compound `Cc1cc(NC(=O)C(C)SCC(=O)Nc2cccc(S(=O)(=O)N3CCCCCC3)c2)no1` (stereo not drawn), the inhibition is 6.6%.

`O=C1NC(=Nc2ccc(Cl)cc2)SC1Cc1cccc(Cl)c1Cl` (stereo not drawn): the inhibition is 0.11%. Turning to `CN(C(=O)CSc1nc(C2CC2)nc2ccccc12)c1nc(-c2ccccc2)cs1`, the inhibition was -7.43%.

In the case of `COc1ccccc1/C=C/C(=O)OCC(=O)NC1CCCCCC1`, the inhibition is 8.08%. The value for `Cn1c(=O)cc(OCCCC(=O)N2CCN(c3ccccn3)CC2)c2ccccc21` was 2.1%; that for `COc1ccc(-c2csc(C(O)c3cccc(Cl)c3)n2)cn1` (stereo not drawn) was -9.22%.

Regarding `CCOc1ccc(Nc2oc(Cc3ccccc3)nc2C#N)cc1`, the inhibition is 14.8% (active).

For `Cc1nn(C)c(C)c1S(=O)(=O)N1CCc2ccccc21`, the inhibition was -4.06%. To `CC(C)CC(=O)c1c[nH]c(C(=O)NCc2ccccc2)c1` belongs -1.06%. Turning to `COc1cc2nc(CN(C)Cc3ccc(F)cc3)[nH]c(=O)c2cc1OC`, the inhibition is -5.44%. Take `O=C(COC(=O)c1ccccc1NC(=O)c1ccco1)Nc1ccc2c(c1)OC(F)(F)O2`: the inhibition is -0.79%. To `C#CCNc1ccc(C(=O)OCC)cc1` belongs 26.2% (active); to `O=S(=O)(c1ccc(-c2ccno2)s1)N1CCCCC1`, -8.93%; to `CCO[C@H]1OC(C(=O)N2CCN(Cc3ccccc3)CC2)=C[C@@H](c2cn(C(C)=O)c3ccccc23)[C@@H]1CCCO`, 7%. To `CCc1nc2c(OCCC3CCCCC3)cccn2c1N(C)C(=O)c1ccco1` belongs -2.4%. The value for `CCC(=O)Nc1cccc(C2=NOC3(C2)C[C@@H](C(N)=O)N(C(=O)c2cc([N+](=O)[O-])cc([N+](=O)[O-])c2C)C3)c1` (stereo partly drawn) was -4.25%; that for `O=C(CCN1C(=O)c2ccncc2C1=O)Nc1cc(F)ccc1F` was 6.34%; that for `CCCc1nc2c3ccccc3ccn2c1Cc1ccccc1C(F)(F)F` was 6.59%. Consider `C=CCOc1cccc(C2C(C(=O)c3ccc(C)o3)=C(O)C(=O)N2CCN2CCOCC2)c1` (stereo not drawn), for which the inhibition was 0.33%. To `Cc1ccc(N(C(=O)C(F)(F)F)C(C(=O)NC2CCCCC2)c2ccncc2)cc1C` (stereo not drawn) belongs 5.16%; to `Cc1cc(C)c2cc(CN(Cc3cccs3)Cc3nnnn3CC3CCCO3)c(=O)[nH]c2c1` (stereo not drawn), -1.42%. To `CO[C@H]1[C@@H]2C=CO[C@@H](O[C@H]3O[C@@H](CO)[C@H](O)[C@@H](O)[C@@H]3O)[C@@H]2[C@@]2(CO)O[C@@H]12` belongs -5.28%; to `OCCn1c(-c2ccccc2)csc1=Nc1ccccc1`, 5.44%; to `Cc1cc(C)c2nc3nc(C)cc(C)c3c(N)c2c1`, 3.42%. Consider `O=C(NCc1ccccc1)c1cccc(NC(=O)C2CCCCC2)c1`, for which the inhibition was 15.5% (active). To `Cc1ccc(NS(=O)(=O)c2ccc3c(c2)NC(=O)CO3)cc1` belongs 2.86%. To `CCCC1CCC2(CCCN2CCOC(=O)NCc2ccccc2)CC1` (stereo not drawn) belongs 2.73%. Consider `Cn1c(CC(=O)NNC(=O)c2ccccc2F)nc2ccccc21`, for which the inhibition was 14.2% (active). To `COc1cccc(N2CC(NC(=O)c3ccc4ccccc4c3)CC2=O)c1` (stereo not drawn) belongs 6.86%; to `Cc1ccccc1-c1csc(C(O)c2cccc(Cl)c2)n1` (stereo not drawn), -0.35%. To `CCOC(=O)N1CCC(=NNC(N)=O)CC1` belongs 0.3%.
